# ATG4B inh = ATG4B protease inhibitors, primary screen, biochemical, fluorescence, uHTS; Cysteine protease ATG4B (Homo sapiens), Q9Y4P1; ATG4B cleavage of LC3-PLA2, NBD-HPC fluorescence, 1 h; inhibition, % at 8.33 µM; hit rate 0.51% among 340,000; AID 504462, 2011; in the data active = inhibition above about 40%
# CAL PDZ FP-1 = CAL PDZ peptide-binding inhibitors, primary screen, biochemical, fluorescence polarization, Cer-tagged CAL PDZ, HTS | Golgi-associated PDZ and coiled-coil motif-containing protein (Homo sapiens), Q9HD26 | inhibition, % at 20 µM | hit rate 0.02% among 330,000 | purified CAL PDZ, TMR-peptide fluorescence polarization, 1 h;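 active = highest replicate inhibition of at least 40%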;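 also: plate controls were DMSO neutral control wells for no effect and unlabeled competitor peptide control wells for full effect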
#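 material = purified tagged CAL PDZ domain construct (CerCALP) | buffer or medium = sodium phosphate/NaCl buffer pH 7.4 with TCEP, IgG, Thesit | reagent = TMR-labelled reporter peptide T*-PRC34 bound in PDZ groove | incubation = 1 h room-temperature incubation prior to read | measured by = fluorescence polarization (mP) | evaluation = percent inhibition from loss of millipolarization | control set = unlabelled peptide and DMSO controls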
# SR-BI uptake up = activators of SR-BI mediated DiI-HDL uptake, primary screen, ldlA[mSR-BI] CHO cells, DiI fluorescence. 3 h; 100 = double the neutral-control signal. activation, % at 12.5 µM. hit rate 0.096% among 320,000. AID 504775, 2011;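 active = mean replicate activation of at least 60% and every replicate at or above 60%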;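 also: 0% = median plate neutral-control signal and 100% = twice that signal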
#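 System: LDL receptor-deficient CHO ldlA cells overexpressing murine SR-BI | Timing: 3 h uptake period with compound, 37 °C | Medium: HEPES-buffered (25 mM, pH 7.4) F12 plus 0.5% BSA | Dosing: Single-point compound dose | Signal: Bottom-read fluorescence, 550/595 nm | Read-out: Retained DiI signal reflecting DiI-HDL uptake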
# SR-BI HDL uptake = inhibitors of SR-BI mediated HDL lipid uptake, primary screen, ldlA[mSR-BI] cells, fluorescence, single point. ldlA[mSR-BI] CHO cells, DiI-HDL uptake fluorescence, 3 h. inhibition, % at 12.5 µM. AID 488896, 2010. Scavenger receptor class B member 1 (Mus musculus), Q61009. hit rate 0.96% among 320,000;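 active = mean replicate inhibition of at least 70% and a set share of replicates each scoring 70 or more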;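 also: 0% = median of neutral control wells and 100% = median of positive control wells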
# Target sequence (Q61009 whole entry, looked up): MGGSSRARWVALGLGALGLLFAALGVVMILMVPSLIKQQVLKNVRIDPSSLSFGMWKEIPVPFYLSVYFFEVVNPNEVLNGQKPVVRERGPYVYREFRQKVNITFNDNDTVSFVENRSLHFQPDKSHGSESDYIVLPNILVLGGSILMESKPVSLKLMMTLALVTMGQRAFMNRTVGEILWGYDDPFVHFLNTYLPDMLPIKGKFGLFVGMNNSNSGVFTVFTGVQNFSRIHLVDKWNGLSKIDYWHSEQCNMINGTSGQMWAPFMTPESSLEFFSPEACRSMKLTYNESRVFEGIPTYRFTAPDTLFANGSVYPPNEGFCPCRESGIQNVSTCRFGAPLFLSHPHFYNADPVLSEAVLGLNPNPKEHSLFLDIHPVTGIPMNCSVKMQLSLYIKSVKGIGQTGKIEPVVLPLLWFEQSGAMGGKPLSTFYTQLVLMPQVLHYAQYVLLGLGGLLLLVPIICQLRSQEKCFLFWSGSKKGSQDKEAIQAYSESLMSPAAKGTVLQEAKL
# CAL PDZ FP-2 = untagged CAL PDZ binding inhibitors, primary screen, biochemical, fluorescence polarization, HTS | hit rate 0.92% among 300,000 | inhibition, % at 24.9 µM | purified CAL PDZ, TMR-peptide fluorescence polarization, 1 h | Golgi-associated PDZ and coiled-coil motif-containing protein (Homo sapiens), Q9HD26 | AID 602252, 2012;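 active = mean inhibition of at least 30% with at least half of replicates also reaching 30%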;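 also: 0% = DMSO neutral control and 100% = excess unlabeled competitor peptide PRC23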
# * marks the source's active call; other numbers are inactive results; . = no result given. Hits are enriched below; roughly 2.3% of the tested compounds scored in any of these assays.
SMILES,ATG4B inh,CAL PDZ FP-1,SR-BI uptake up,SR-BI HDL uptake,CAL PDZ FP-2
COc1ccccc1NS(=O)(=O)c1cc(NC(=O)COc2ccccc2F)ccc1N1CCOCC1,-5,0,-42,42,0
CCn1c(SCC(=O)c2ccc(O)c(O)c2)nnc1-c1ccc(C)cc1,-6,0,-5,5,-3
COc1ccc(CCNC(=O)CCC(=O)N2CCOc3ccccc32)cc1OC,-7,-1,-1,1,.
Cc1cccc2sc(NNC(=O)c3ccc(S(=O)(=O)N4CCCC(C)C4)cc3)nc12 (configuration not stated),-7,1,-128,128*,3
Cc1ccccc1NC(=O)CN1C(=O)CSc2ccccc21,18,0,-11,11,38*
Nc1c(C(=O)Nc2ccccc2F)sc2nc(-c3cccnc3)ccc12,3,-1,-17,17,.
O=C(O)c1ccc(/C=N/NC(=O)c2cc3ccccc3cc2O)cc1,2,-1,-14,14,46*
CCOC(=O)C1=C(COC(=O)[C@@H]2CCCN2S(=O)(=O)c2ccc(C)cc2)NC(=O)NC1C (some centres not stated),8,1,-1,1,-5
O=C(Nc1cccc([N+](=O)[O-])c1)c1cc2ccccc2cc1O,6,-1,-129,129*,-2
Fc1ccc(CCN2CCN=C2Nc2ccccc2)cc1,2,0,68*,-68,-2
Cc1ccc(NC(=S)c2nc3ccccc3[nH]2)cc1,10,-1,-77,77*,-7
COc1cccc(/C=N/n2c(-c3cc(C)[nH]n3)n[nH]c2=S)c1,-12,0,12,-12,0
Cc1c(N=NC2=C(O)CCCC2=O)c(=O)n(-c2ccccc2)n1C,-2,0,11,-11,-2
COc1ccc(CN2CCSCC2)c(C)c1C,-1,1,5,-5,.
Cc1ccc(NC(=O)C(SCC(=O)O)c2ccccc2)cc1C (configuration not stated),-16,0,-7,7,69*
C(=N\Nc1ccccn1)/c1ccc2c(c1)OCCO2,2,0,-2,2,3
CC(OC(=O)C1=COCCO1)C(=O)Nc1ncc(Cl)cc1Cl (configuration not stated),5,-2,23,-23,0
COC(=O)c1ccc(COC(=O)c2ccc(CS(=O)(=O)c3ccc(C)cc3)cc2)cc1,-4,-3,-10,10,-1
CCCCOc1ccc(C(C)NC(=O)C2CCCN(S(=O)(=O)CCC)C2)cc1 (configuration not stated),2,-1,-30,30,.
Cc1ccccc1C(=O)Nc1ccc(C(=O)N/N=C/c2ccc(F)cc2)cc1,-5,-2,-84,84*,.
CC(C)N1CCN(Cc2coc3ccccc3c2=O)CC1CCO (configuration not stated),6,-1,14,-14,3
C/C(=N\NC(N)=S)C1(C)CCCCC1,-4,-1,-78,78*,-3
Cc1ccc(CSCCC(=O)NCCC2=CCCCC2)cc1,16,0,-18,18,0
Cc1ccc(NC(=O)c2ccc(C)cc2)cc1,-10,-1,-25,25,-4
N#CCCN(C(=O)COC(=O)COc1ccccc1Cc1ccccc1)c1ccccc1,-9,0,2,-2,44*
SMILES,ATG4B inh,CAL PDZ FP-1,SR-BI uptake up,SR-BI HDL uptake,CAL PDZ FP-2
N#Cc1nc(/C=C/c2ccccc2)oc1NCCCN1CCOCC1,-2,0,-15,15,36*
COc1ccc(/C=C/C(=O)Oc2ccc(/C=N\NC(=O)c3ccc(F)cc3)cc2)cc1,-3,-2,6,-6,-1
CCOc1ccc(CCN2C(=S)N([C@@H](CC(C)C)CN3CCCC3CN3C(=S)NC[C@@H]3CC(C)C)C[C@@H]2CC(C)C)cc1 (some centres not stated),.,-1,-5,5,-4
COc1cc(OC)c(OC)cc1/C=N/NC(=O)CC1C(=O)NN=C1C (configuration not stated),0,-4,4,-4,36*
CCOC(=O)C1=C(C)N=C2SCCC(=O)N2[C@@H]1c1cccs1,-5,-3,292*,-292,.
CN(C)c1ccc(NC(=O)Nc2ccc3c(c2)nnn3C)cc1,-8,-1,-17,17,43*
CCN(CC)C(=O)COc1ccc(-c2nnc(Nc3ccc(OC)c(C(=O)NC)c3)c3ccccc23)cc1,-16,1,-87,87*,4
O=C(O)CCN(Cc1ccccc1)S(=O)(=O)c1ccccc1Cl,-14,-2,12,-12,52*
C=CCNC(=S)Nc1sc2c(c1C(=O)OCC)CC(C(C)C)OC2 (configuration not stated),-6,-3,-74,74*,.
CC(C)(C)SCCNC(=O)c1ccc(Cl)c([N+](=O)[O-])c1,13,0,79*,-79,-2
O=c1nc2ccccc2c(NS(=O)(=O)c2ccccc2)n1-c1ccccc1,-17,-3,3,-3,36*
Cc1nnc(SCC(=O)N2CCCC(C(=O)c3ccc(Cl)cc3)C2)o1 (configuration not stated),-2,.,0,18,38*
COc1ccc(/C=C\C(=O)NCC(=O)N/N=C/c2ccc(O)cc2O)cc1,-14,0,.,.,7
COc1ccc2c(c1)-c1c(ssc1=S)C(C)(C)N2C(=O)CSC1=NCCS1,-4,-3,-24,24,20
CCNc1ccc(C(=O)OCC)cc1NC(=O)c1cccc(N(C)C)c1,-5,0,-86,86*,-4
O=[N+]([O-])c1ccccc1N/N=C/c1c[nH]c2ccccc12,5,-2,-110,110*,-1
O=C(Nc1ccc(F)cc1)C1CCCN1S(=O)(=O)c1cccc2nsnc12 (configuration not stated),-10,0,17,-17,128*
Nc1ccc(C(=O)N2CCCC2)cc1,11,-1,-13,13,.
CCCn1c(=O)c2c(nc3n2CCCN3CCc2ccccc2)n(C)c1=O,0,0,-9,9,-1
COc1ccc(NC(=O)CSc2nc3sc(C)cc3c(=O)n2C)c(OC)c1,-11,-1,-6,6,80*
COc1ccc(-c2oc3ccccc3c2C#CC(C)(C)O)cc1,2,0,-79,79*,-3
COc1cccc(/C=N/NC(=O)c2ccc3nc[nH]c3c2)c1O,-8,-2,-38,38,-15
Cc1ccc(-n2nc(C)cc2Nc2ncc(Cl)cc2Cl)cc1,-4,-1,-82,82*,2
CCOC(=O)c1ccc(NCc2cccnc2)cc1,7,-1,-4,4,-2
COc1cc(/C=N/NC(=O)c2ccncc2)ccc1OCCN1CCCCC1,-3,0,3,-3,-4
